Test results taken from ChEMBL document CHEMBL1130411, “The practical synthesis of a methylenebisphosphonate analogue of benzamide adenine dinucleotide: inhibition of human inosine monophosphate dehydrogenase (type I and II)” (J Med Chem, 1997).

Key:
K562 [1] = assay: Differentiation of K-562 cells at 120 uM with out coadministration of guanosine; format: functional, Homo sapiens
Procedure, shortened: (§1)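 Human erythroleukemia K562 cells grown in RPMI 1640 with 10% heat-inactivated calf serum, glutamine and penicillin/streptomycin; incubated 5 days with compound, with or without 30 µM guanosine. Hemoglobin expression read by benzidine staining (0.1% benzidine in 0.25% H2O2, equal volume, 5 min, room temperature); 300-400 cells counted for % benzidine-positive. Duplicates; average of three experiments.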

K562 [2] = assay: Tested for inhibition of growth in human erythroleukemia K-562 cells.; format: functional, cell-based
Procedure, shortened: (§2)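 K562 cells in RPMI 1640 with 10% heat-inactivated calf serum, glutamine, penicillin/streptomycin; seeded at 5 × 10³ per mL, compound (with or without 30 µM guanosine) added at start. After 5 days, MTT added, 3 h at 37 °C; formazan dissolved in acidified 2-propanol, absorbance 550 nm. Triplicate points; IC50 for 50% growth inhibition averaged over four experiments.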

K562 [3] = assay: Differentiation of K-562 cells at 60 uM with coadministration of guanosine; format: functional, Homo sapiens; procedure, shortened: as §1
K562 [4] = assay: Inhibition of growth in human erythroleukemia K-562 cells (% of untreated control); format: functional; procedure, shortened: as §2
K562 [5] = assay: Differentiation of K-562 cells at 60 uM with out coadministration of guanosine; format: functional, Homo sapiens; procedure, shortened: as §1
K562 [6] = assay: Differentiation of K-562 cells at 120 uM with coadministration of guanosine; format: functional, Homo sapiens; procedure, shortened: as §1
K562 [7] = assay: Differentiation of K-562 cells at 3.8 uM with out coadministration of guanosine; format: functional, Homo sapiens; procedure, shortened: as §1
K562 [8] = assay: Differentiation of K-562 cells at 19 uM with coadministration of guanosine; format: functional, Homo sapiens; procedure, shortened: as §1
K562 [9] = assay: Differentiation of K-562 cells at 3.8 uM with coadministration of guanosine; format: functional, Homo sapiens; procedure, shortened: as §1
K562 [10] = assay: Differentiation of K-562 cells at 19 uM with out coadministration of guanosine; format: functional, Homo sapiens; procedure, shortened: as §1
K562 [11] = assay: Differentiation of K-562 cells at 30 uM with coadministration of guanosine; format: functional, Homo sapiens; procedure, shortened: as §1
K562 [12] = assay: Differentiation of K-562 cells at 15 uM with out coadministration of guanosine; format: functional, Homo sapiens; procedure, shortened: as §1
K562 [13] = assay: Differentiation of K-562 cells at 30 uM with out coadministration of guanosine; format: functional, Homo sapiens; procedure, shortened: as §1
K562 [14] = assay: Differentiation of K-562 cells at 15 uM with coadministration of guanosine; format: functional, Homo sapiens; procedure, shortened: as §1
K562 [15] = assay: Differentiation of K-562 cells at 7.5 uM with coadministration of guanosine; format: functional, Homo sapiens; procedure, shortened: as §1
K562 [16] = assay: Differentiation of K-562 cells at 7.5 uM with out coadministration of guanosine; format: functional, Homo sapiens; procedure, shortened: as §1

## NC(=O)c1cccc([C@@H]2O[C@H](COP(=O)(O)CP(=O)(O)OC[C@@H]3O[C@H](n4cnc5c(N)ncnc54)[C@@H](O)[C@H]3O)[C@@H](O)[C@H]2O)c1
K562 [1]
  Benzidine positive cells: 75%
K562 [2]
  IC50: 60 µM
K562 [3]
  Benzidine positive cells: 15%
K562 [4]
  Growth inhibition (% of untreated control): 90%
K562 [5]
  Benzidine positive cells: 45%
K562 [6]
  Benzidine positive cells: 17%

## NC(=O)c1csc([C@@H]2O[C@H](CO)[C@@H](O)[C@H]2O)n1 [TIAZOFURIN]
K562 [7]
  Benzidine positive cells: 36%
K562 [4]
  Growth inhibition (% of untreated control): 90%
K562 [8]
  Benzidine positive cells: 40%
K562 [9]
  Benzidine positive cells: 12%
K562 [10]
  Benzidine positive cells: 80%

## NC(=O)c1csc([C@@H]2O[C@H](COP(=O)(O)CP(=O)(O)OC[C@@H]3O[C@H](n4cnc5c(N)ncnc54)[C@@H](O)[C@H]3O)[C@@H](O)[C@H]2O)n1
K562 [11]
  Benzidine positive cells: 30%
K562 [4]
  Growth inhibition (% of untreated control): 90%
K562 [12]
  Benzidine positive cells: 34%
K562 [13]
  Benzidine positive cells: 85%
K562 [14]
  Benzidine positive cells: 23%

## NC(=O)c1csc([C@H]2O[C@@H](COP(=O)(O)OP(=O)(O)OC[C@H]3O[C@@H](n4cnc5c(N)ncnc54)[C@H](O)[C@@H]3O)[C@H](O)[C@@H]2O)n1
K562 [4]
  Growth inhibition (% of untreated control): 80%
K562 [15]
  Benzidine positive cells: 15%
K562 [12]
  Benzidine positive cells: 70%
K562 [14]
  Benzidine positive cells: 30%
K562 [16]
  Benzidine positive cells: 50%
